# From ChEMBL document CHEMBL1146760, “3,4-Dihydronaphthalen-1(2H)-ones: novel ligands for the benzodiazepine site of alpha5-containing GABAA receptors” (Bioorg Med Chem Lett, 2004)
# Assays:
# [1] = biological target: T1, GABA-A receptor; alpha-2/beta-3/gamma-2 (Homo sapiens, UniProt P18507+P28472+P47869); experiment: Inhibition of [3H]-Ro- 15-1788 binding to recombinant human gamma-aminobutyric-acid A receptor alpha-2-beta-3-gamma-2; assay type: protein-complex assay
# T1 sequence (P18507 whole entry): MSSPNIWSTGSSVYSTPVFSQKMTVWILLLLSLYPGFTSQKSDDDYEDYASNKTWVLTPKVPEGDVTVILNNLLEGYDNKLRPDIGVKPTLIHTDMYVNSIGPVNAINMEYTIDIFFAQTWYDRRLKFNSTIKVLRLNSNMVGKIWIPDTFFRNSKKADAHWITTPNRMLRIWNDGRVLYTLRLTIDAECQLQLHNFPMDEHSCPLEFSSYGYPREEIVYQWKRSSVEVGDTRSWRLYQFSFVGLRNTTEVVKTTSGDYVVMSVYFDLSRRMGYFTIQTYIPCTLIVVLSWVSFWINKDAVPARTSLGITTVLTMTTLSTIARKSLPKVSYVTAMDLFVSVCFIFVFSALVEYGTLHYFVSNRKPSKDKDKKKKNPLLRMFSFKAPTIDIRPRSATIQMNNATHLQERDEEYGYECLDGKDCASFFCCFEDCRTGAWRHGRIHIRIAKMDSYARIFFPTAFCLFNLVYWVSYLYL
# T1 sequence (P28472 whole entry): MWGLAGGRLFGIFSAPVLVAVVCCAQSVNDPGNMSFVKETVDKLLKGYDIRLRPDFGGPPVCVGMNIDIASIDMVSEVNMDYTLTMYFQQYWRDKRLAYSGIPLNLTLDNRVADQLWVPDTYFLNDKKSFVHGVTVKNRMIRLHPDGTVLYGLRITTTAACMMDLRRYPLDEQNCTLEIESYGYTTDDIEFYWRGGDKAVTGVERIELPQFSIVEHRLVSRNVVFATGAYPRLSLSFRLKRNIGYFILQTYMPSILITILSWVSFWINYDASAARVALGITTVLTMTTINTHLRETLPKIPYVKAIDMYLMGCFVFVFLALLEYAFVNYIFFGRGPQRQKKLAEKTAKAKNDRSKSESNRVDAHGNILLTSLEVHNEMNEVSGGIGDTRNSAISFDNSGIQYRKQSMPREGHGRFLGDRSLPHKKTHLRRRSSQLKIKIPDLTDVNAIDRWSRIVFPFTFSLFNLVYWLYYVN
# T1 sequence (P47869 whole entry): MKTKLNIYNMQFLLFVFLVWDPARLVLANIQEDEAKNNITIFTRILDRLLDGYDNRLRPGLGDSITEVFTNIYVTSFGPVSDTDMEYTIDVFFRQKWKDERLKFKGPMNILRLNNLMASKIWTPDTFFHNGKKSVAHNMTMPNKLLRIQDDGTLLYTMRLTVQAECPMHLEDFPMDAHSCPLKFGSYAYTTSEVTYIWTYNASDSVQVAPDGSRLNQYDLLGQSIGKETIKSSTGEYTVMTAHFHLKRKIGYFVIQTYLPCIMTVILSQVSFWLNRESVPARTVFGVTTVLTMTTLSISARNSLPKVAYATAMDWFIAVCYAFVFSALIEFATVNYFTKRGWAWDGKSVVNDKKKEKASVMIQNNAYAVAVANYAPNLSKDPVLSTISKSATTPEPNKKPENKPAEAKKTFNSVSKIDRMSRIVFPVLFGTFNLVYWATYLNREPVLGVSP
# Method in brief: (§1)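 Displacement of [3H]Ro 15-1788 from recombinant human GABAA receptor subtypes; Ki reported as mean ± SEM of at least three independent determinations, or mean of two determinations with both individual values shown.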
# [2] = biological target: T2, GABA-A receptor; alpha-1/beta-3/gamma-2 (Homo sapiens, UniProt P14867+P18507+P28472); experiment: Inhibition of [3H]-Ro- 15-1788 binding to recombinant human gamma-aminobutyric-acid A receptor alpha-1-beta-3-gamma-2; assay type: protein-complex assay; method in brief: as §1
# T2 sequence (P14867 whole entry): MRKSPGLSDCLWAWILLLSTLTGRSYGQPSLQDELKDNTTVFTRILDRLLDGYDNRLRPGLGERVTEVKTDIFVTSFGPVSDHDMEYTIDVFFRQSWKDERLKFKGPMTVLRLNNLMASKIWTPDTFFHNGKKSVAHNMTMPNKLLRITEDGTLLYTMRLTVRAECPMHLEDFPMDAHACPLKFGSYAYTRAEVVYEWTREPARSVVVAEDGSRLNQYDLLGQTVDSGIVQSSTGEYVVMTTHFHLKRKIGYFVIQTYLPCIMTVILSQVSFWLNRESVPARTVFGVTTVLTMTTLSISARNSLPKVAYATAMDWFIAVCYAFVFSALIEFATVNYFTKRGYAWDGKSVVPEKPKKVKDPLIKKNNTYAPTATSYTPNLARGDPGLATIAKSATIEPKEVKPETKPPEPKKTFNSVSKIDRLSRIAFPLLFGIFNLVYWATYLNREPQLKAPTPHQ
# T2 sequence (P18507 whole entry): T1 sequence (P18507 whole entry)
# T2 sequence (P28472 whole entry): T1 sequence (P28472 whole entry)
# [3] = biological target: T3, GABA-A receptor; alpha-5/beta-3/gamma-2 (Homo sapiens) (UniProt P18507+P28472+P31644); experiment: Percentage modulation of submaximal (EC20) response to GABA-A receptor alpha-5-beta-3-gamma-2 subunits expressed in mouse fibroblast L(tk-) cells; assay type: functional, cell-based
# Method in brief: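 Whole-cell patch clamp of mouse fibroblast L(tk⁻) cells stably expressing human α5β3γ2. Percentage maximum modulation of current relative to a submaximal (EC20) GABA response, taken from fitted concentration–response curves. Mean ± SEM of at least three individual curves.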
# [4] = biological target: T4, GABA-A receptor; alpha-3/beta-3/gamma-2 (Homo sapiens, UniProt P18507+P28472+P34903); experiment: Inhibition of [3H]-Ro- 15-1788 binding to recombinant human gamma-aminobutyric-acid A receptor alpha-3-beta-3-gamma-2; assay type: protein-complex assay; method in brief: as §1
# T4 sequence (P18507 whole entry): T1 sequence (P18507 whole entry)
# T4 sequence (P28472 whole entry): T1 sequence (P28472 whole entry)
# T4 sequence (P34903 whole entry): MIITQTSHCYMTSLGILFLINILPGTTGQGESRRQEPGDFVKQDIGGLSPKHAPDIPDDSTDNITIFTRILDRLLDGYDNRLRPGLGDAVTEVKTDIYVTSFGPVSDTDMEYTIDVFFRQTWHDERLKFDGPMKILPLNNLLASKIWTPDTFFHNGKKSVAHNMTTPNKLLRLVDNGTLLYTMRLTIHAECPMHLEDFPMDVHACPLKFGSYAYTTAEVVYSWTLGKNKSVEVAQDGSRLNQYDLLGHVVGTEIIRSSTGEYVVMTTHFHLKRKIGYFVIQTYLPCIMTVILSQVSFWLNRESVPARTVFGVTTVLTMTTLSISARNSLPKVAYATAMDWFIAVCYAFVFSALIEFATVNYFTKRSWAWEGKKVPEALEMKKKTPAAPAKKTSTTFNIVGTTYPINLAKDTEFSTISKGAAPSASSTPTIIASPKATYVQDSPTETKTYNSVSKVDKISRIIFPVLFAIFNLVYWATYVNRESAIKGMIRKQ
# [5] = biological target: T5, Gamma-aminobutyric acid receptor subunit alpha-5 (Homo sapiens) (UniProt P31644); experiment: Selectivity for GABA-A receptor alpha-5 subunit over alpha1,2,3 (range 3-12)
# T5 sequence (whole entry): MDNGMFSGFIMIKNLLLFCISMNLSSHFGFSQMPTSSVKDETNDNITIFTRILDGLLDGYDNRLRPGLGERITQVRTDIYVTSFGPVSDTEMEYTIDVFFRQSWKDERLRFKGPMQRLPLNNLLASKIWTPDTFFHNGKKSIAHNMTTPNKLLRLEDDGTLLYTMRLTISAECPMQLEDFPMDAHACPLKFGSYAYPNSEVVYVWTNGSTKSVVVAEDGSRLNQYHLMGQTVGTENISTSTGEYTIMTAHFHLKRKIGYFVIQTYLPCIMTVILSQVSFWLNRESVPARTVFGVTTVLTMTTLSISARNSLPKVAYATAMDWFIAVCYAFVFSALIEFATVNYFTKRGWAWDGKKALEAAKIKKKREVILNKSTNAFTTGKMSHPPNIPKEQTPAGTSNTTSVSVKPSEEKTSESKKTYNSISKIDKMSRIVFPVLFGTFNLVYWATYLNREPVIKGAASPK
# [6] = biological target: T6, GABA-A receptor; alpha-5/beta-3/gamma-2 (Homo sapiens, UniProt P18507+P28472+P31644); experiment: Inhibition of [3H]-Ro- 15-1788 binding to human GABA-A receptor alpha-5-beta-3-gamma-2 subunits; assay type: protein-complex assay; method in brief: as §1
# T6 sequence (P18507 whole entry): T1 sequence (P18507 whole entry)
# T6 sequence (P28472 whole entry): T1 sequence (P28472 whole entry)
# T6 sequence (P31644 whole entry): T5 sequence (whole entry)
# [7] = biological target: T5, Gamma-aminobutyric acid receptor subunit alpha-5 (Homo sapiens); experiment: Selectivity for GABA-A receptor alpha-5 subunit over alpha1,2,3 (range 6-8)
# [8] = biological target: T3, GABA-A receptor; alpha-5/beta-3/gamma-2 (Homo sapiens); experiment: Percentage modulation of submaximal (EC20) response to GABA-A receptor alpha-5-beta-3-gamma-2 subunits expressed in Xenopus laevis oocytes; assay type: functional, cell-based; settings: Oocyte
# [9] = biological target: T5, Gamma-aminobutyric acid receptor subunit alpha-5 (Homo sapiens); experiment: Selectivity for GABA-A receptor alpha-5 subunit over alpha1,2,3
# [10] = biological target: T5, Gamma-aminobutyric acid receptor subunit alpha-5 (Homo sapiens); experiment: Selectivity for GABA-A receptor alpha-5 subunit over alpha1,2,3 (range 6-14)
# [11] = biological target: T5, Gamma-aminobutyric acid receptor subunit alpha-5 (Homo sapiens); experiment: Selectivity for GABA-A receptor alpha-5 subunit over alpha1,2,3 (range 7-13)
# [12] = biological target: T5, Gamma-aminobutyric acid receptor subunit alpha-5 (Homo sapiens); experiment: Selectivity for GABA-A receptor alpha-5 subunit over alpha1,2,3 (range 10-13)
# [13] = biological target: T5, Gamma-aminobutyric acid receptor subunit alpha-5 (Homo sapiens); experiment: Selectivity for GABA-A receptor alpha-5 subunit over alpha1,2,3 (range 5-15)
# [14] = biological target: T5, Gamma-aminobutyric acid receptor subunit alpha-5 (Homo sapiens); experiment: Selectivity for GABA-A receptor alpha-5 subunit over alpha1,2,3 (range 16-38)
# [15] = biological target: T5, Gamma-aminobutyric acid receptor subunit alpha-5 (Homo sapiens); experiment: Selectivity for GABA-A receptor alpha5 subunit over alpha1,2,3 (range 5-9)
# [16] = biological target: T5, Gamma-aminobutyric acid receptor subunit alpha-5 (Homo sapiens); experiment: Selectivity for GABA-A receptor alpha-5 subunit over alpha1,2,3 (range 5-11)
# [17] = biological target: T5, Gamma-aminobutyric acid receptor subunit alpha-5 (Homo sapiens); experiment: Selectivity for GABA-A receptor alpha-5 subunit over alpha1,2,3 (range 14-35)
Structure (SMILES),Ki [1] [nM],Ki [2] [nM],Efficacy [3] [%],Ki [4] [nM],Ki [6] [nM],Efficacy [8] [%],also measured
CSc1ccc(-c2ccccn2)c2c1C(=O)CC(C)(C)C2,60,229,-32,59,19,,Selectivity [5]: 12
CSc1ccc(-c2ccccn2)c2c1C(=O)CC(C)C2 (stereo not given),63,63,,42,7.5,-5,Selectivity [7]: 8
CCSc1ccc(-c2cccc[n+]2[O-])c2c1C(=O)CC(C)C2 (stereo not given),271,> 300,80,286,25,,Selectivity [9]: > 11
CCSc1ccc(-c2ncco2)c2c1C(=O)CC(C)C2 (stereo not given),38,37,,16,2.6,5,Selectivity [10]: 14
CCSc1ccc(-c2ccccn2)c2c1C(=O)CC(C)C2 (stereo not given),13,25,,15,1.9,2,Selectivity [11]: 13
COc1nc(CSc2ccc(-c3nccs3)c3c2C(=O)CC(C)C3)ns1 (stereo not given),34,40,57,35,3.2,,Selectivity [12]: 13
CCSc1ccc(-c2nccs2)c2c1C(=O)CC(C)C2 (stereo not given),15,5.4,,12,1,-8,Selectivity [13]: 15
CC1CC(=O)c2c(SCc3ncn(C)n3)ccc(-c3nccs3)c2C1 (stereo not given),20,38,29,16,1,,Selectivity [14]: 38
CNC1=Nc2ccc(Cl)cc2C(c2ccccc2)=[N+]([O-])C1,,,99,,,134,
CCSc1ccc(-c2cnccn2)c2c1C(=O)CC(C)C2 (stereo not given),19,11,,13,2.1,2,Selectivity [15]: 9
CC1CC(=O)c2c(Sc3cccs3)ccc(-c3ccccn3)c2C1 (stereo not given),5.4,2.3,,4.5,0.5,50,Selectivity [16]: 11
CC1CC(=O)c2c(SCc3cn[nH]n3)ccc(-c3nccs3)c2C1 (stereo not given),57,92,6,36,2.6,,Selectivity [17]: 35
CCSc1ccc(-c2ccccn2)c2c1C(=O)CCC2,> 300,> 300,,> 300,103,,Selectivity [9]: > 3
CCc1c(C(=O)OC)ncc2[nH]c3cc(OC)c(OC)cc3c12,,,-57,,,-34,
